A short description of series [1]: Cytotoxicity against human HepG2 cells after 72 hrs by MTT assay. In kind it is cell-based. In outline: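 HepG2 cells seeded at 5×10^3/well in RPMI with 10% FBS, L-glutamine, penicillin/streptomycin, 37 °C under 6% CO₂/14% O₂/80% N₂. Compounds added after 24 h, 72 h exposure, duplicate wells. MTT (5 mg/mL stock) for 2 h, formazan dissolved in DMSO, A570 with 630 nm reference. Viability relative to untreated cells. CC50 from non-linear regression, mean of three independent experiments.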
In general terms: Formazan colour is commonly taken as a measure of viable cells.

The subject of a further series is Plasmodium falciparum. The series is described as follows: Antiplasmodial activity against multidrug-resistant Plasmodium falciparum K1 ring stage after 72 hrs by […] Green fluorescence-based assay. In kind it is functional, organism-based. The conditions noted are these: K1, 72 h.
A short description of series [2]: Selectivity index, ratio of CC50 for human HepG2 cells to IC50 for multidrug-resistant Plasmodium falciparum K1 ring stage. In kind it is functional. A digest of the protocol: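 SI = CC50 (HepG2)/IC50 (K1). HepG2 MTT: 5×10^3 cells/well, 24 h preculture, compound 72 h, 37 °C; MTT 2 h, formazan in DMSO, A570 (ref 630 nm); duplicates, CC50 by non-linear regression, mean of three experiments. K1 IC50 by 72 h SYBR Green assay on sorbitol-synchronized rings.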

`Cc1ccc(S(=O)(=O)c2cc3ccccc3c3sc(C)nc23)cc1`: the midpoint of cytotoxicity in series [1], the CC50 at 72 h, lay at 2.2 µM. As for `Cc1ccc(S(=O)(=O)c2cc3ccc(C)cc3c3sc(C)nc23)cc1`, the CC50 at 72 h in series [1] was > 250 µM. Further, the IC50 in the series on Plasmodium falciparum is > 25 µM. Regarding `Cc1ccc(S(=O)(=O)c2cc3cc(F)ccc3c3sc(C)nc23)cc1`, in series [1], the CC50 at 72 h is 3.1 µM.

On to `COc1cc2cc(S(=O)(=O)c3ccc(C)cc3)c3nc(C)sc3c2cc1OC`, for which, in series [1], the CC50 at 72 h was > 125 µM. In the series on Plasmodium falciparum, the IC50 is > 25 µM.

Regarding `Cc1ccc(S(=O)(=O)c2c(N)c3ccccc3c3sc(C)nc23)cc1`, the CC50 at 72 h in series [1] came out at 0.2 µM.

In series [1], `Cc1ccc(S(=O)(=O)c2c(N)c3cc(F)ccc3c3sc(C)nc23)cc1` came in with a CC50 at 72 h of 0.2 µM. For the compound `Cc1nc2c(S(=O)(=O)c3ccccc3)cc3ccccc3c2s1`, the CC50 at 72 h in series [1] is 11.3 µM. Further, the IC50 in the series on Plasmodium falciparum is > 25 µM. Besides, the “Ratio CC50/IC50” value in series [2] is <0.5. With `Cc1ccc2cc(S(=O)(=O)c3ccccc3)c3nc(C)sc3c2c1`, the CC50 at 72 h in series [1] was > 125 µM. The compound also gave an IC50 in the series on Plasmodium falciparum of 4.8 µM. Besides, the “Ratio CC50/IC50” value in series [2] was >26. In the same order, the values of `Cc1nc2c(S(=O)(=O)c3ccccc3)cc3cc(F)ccc3c2s1` are 26 µM, > 25 µM and <1. Regarding `COc1cc2cc(S(=O)(=O)c3ccccc3)c3nc(C)sc3c2cc1OC`, in series [1], the CC50 at 72 h is > 125 µM. Besides, half-maximal inhibition in the series on Plasmodium falciparum (IC50) was put at 2.7 µM. Also, in series [2], the “Ratio CC50/IC50” value is >45. Regarding `Cc1nc2c(S(=O)(=O)c3ccccc3)c(N)c3ccccc3c2s1`, in series [1], the CC50 at 72 h was > 500 µM. Besides, in the series with Plasmodium falciparum, the IC50 is > 25 µM.

Regarding `Cc1nc2c(S(=O)(=O)c3ccccc3)c(N)c3cc(F)ccc3c2s1`, the CC50 at 72 h in series [1] is > 500 µM. Besides, the IC50 in the series with Plasmodium falciparum is > 25 µM. In series [1], `Cc1nc2c(S(=O)(=O)c3ccc(Cl)cc3)cc3ccccc3c2s1` came in with a CC50 at 72 h of 6 µM. Still for that read-out and setting: the figure for `Cc1nc2c(S(=O)(=O)c3ccc(Cl)cc3)cc3cc(F)ccc3c2s1` is 3.4 µM. For the compound `COc1cc2cc(S(=O)(=O)c3ccc(Cl)cc3)c3nc(C)sc3c2cc1OC`, in series [1], the CC50 at 72 h was > 31.2 µM. Also, the IC50 in the series with Plasmodium falciparum is > 25 µM. `Cc1nc2c(S(=O)(=O)c3ccc(Cl)cc3)c(N)c3ccccc3c2s1` showed a CC50 at 72 h in series [1] of 1 µM. Regarding `Cc1nc2c(S(=O)(=O)c3ccc(Cl)cc3)c(N)c3cc(F)ccc3c2s1`, the midpoint of cytotoxicity in series [1], the CC50 at 72 h, lay at 0.5 µM. For the compound `C[C@H]1c2cccc(O)c2C(=O)C2=C(O)[C@]3(O)C(=O)C(C(N)=O)=C(O)[C@@H](N(C)C)[C@@H]3[C@@H](O)[C@@H]21.O` [DOXYCYCLINE], the “Ratio CC50/IC50” value in series [2] came to 4.

The CC50 is the concentration that lowers cell viability or growth by half. Higher therefore signals lower toxicity to the cells. What is called IC50 is the midpoint of a concentration-inhibition curve. Low values mean higher potency, high ones lower potency.

The values above are taken from ChEMBL document CHEMBL2062526, “Tandem synthesis and in vitro antiplasmodial evaluation of new naphtho[2,1-d]thiazole derivatives” (Eur J Med Chem, 2012).
